One block for each compound: values may come before it.
What was measured:
Type in all cases: physicochemical
[1] = Evaluated for ionization constant (pKa2) by titrations performed in presence of a MeOH and at a dielectric constant of 56; conditions: MeOH cosolvent, dielectric constant 56; read-out: pKa2
Outline: (§1)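 pH-metric titration in mixed water/cosolvent media (MeOH or EtOH, depending on the ligand) at several cosolvent proportions, each proportion setting the dielectric constant. Electrode calibrated with pH 7.00 phosphate buffer and standardized after a blank titration by a nonlinear semiempirical fit. Readings were converted to pcH to give concentration-scale constants.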

[2] = Evaluated for ionization constant (pKa2) by titrations performed in presence of a MeOH and at a dielectric constant of 49; conditions: MeOH cosolvent, dielectric constant 49; read-out: pKa2; outline: as §1
[3] = Evaluated for ionization constant (pKa1) by titrations performed in presence of a MeOH and at a dielectric constant of 56; conditions: MeOH cosolvent, dielectric constant 56; read-out: pKa1; outline: as §1
[4] = Evaluated for ionization constant (pKa2) by titrations performed using method of Yasuda and Shedlovsky; conditions: read-out: pKa2
Outline: (§2)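 Aqueous constants were extrapolated by the Yasuda–Shedlovsky method from pH-metric titrations run at several MeOH or EtOH cosolvent levels. Electrode calibrated with pH 7.00 phosphate buffer and standardized after a blank titration. Values are expressed on the pcH (-log[H+]) concentration scale.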

[5] = Evaluated for ionization constant (pKa2) by titrations performed in presence of a MeOH and at a dielectric constant of 62; conditions: MeOH cosolvent, dielectric constant 62; read-out: pKa2; outline: as §1
[6] = Evaluated for ionization constant (pKa3) by titrations performed in presence of a MeOH and at a dielectric constant of 62; conditions: MeOH cosolvent; read-out: pKa3; outline: as §1
[7] = Evaluated for ionization constant (pKa4) by titrations performed in presence of a MeOH and at a dielectric constant of 49; conditions: MeOH cosolvent; read-out: pKa4; outline: as §1
[8] = Evaluated for ionization constant (pKa3) by titrations performed in presence of a MeOH and at a dielectric constant of 56; conditions: MeOH cosolvent; read-out: pKa3; outline: as §1
[9] = Evaluated for ionization constant (pKa1) by titrations performed in presence of a MeOH and at a dielectric constant of 62; conditions: MeOH cosolvent, dielectric constant 62; read-out: pKa1; outline: as §1
[10] = Partition coefficient (logP) (cyclohexane)
Outline: (§3)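 Free-ligand partition coefficients are measured by the pH-metric technique. This uses two linked titrations: a normal aqueous titration, then a two-phase titration in the presence of the partition solvent.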

[11] = Evaluated for ionization constant (pKa4) by titrations performed in presence of a MeOH and at a dielectric constant of 62; conditions: MeOH cosolvent; read-out: pKa4; outline: as §1
[12] = Evaluated for ionization constant (pKa4) by titrations performed in presence of a MeOH and at a dielectric constant of 56; conditions: MeOH cosolvent; read-out: pKa4; outline: as §1
[13] = Evaluated for ionization constant (pKa4) by titrations performed using the method of Yasuda and Shedlovsky; conditions: read-out: pKa4
Outline: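 Potentiometric pH titration. The electrode is calibrated with pH 7.00 phosphate buffer. A blank titration before each set standardizes the electrode by a nonlinear semiempirical equation, and readings are converted to the concentration scale pcH = −log[H+]. Runs use varying amounts of MeOH or EtOH cosolvent, and aqueous pKa values are extrapolated by the Yasuda–Shedlovsky method. Low pKa values (pH < 2) are determined by spectrophotometric titration.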

[14] = Evaluated for ionization constant (pKa3) by titrations performed using the method of Yasuda and Shedlovsky; conditions: read-out: pKa3; outline: as §2
[15] = Evaluated for ionization constant (pKa3) by titrations performed in presence of a MeOH and at a dielectric constant of 49; conditions: MeOH cosolvent; read-out: pKa3; outline: as §1
[16] = Partition coefficient (logP); conditions: octanol/water; outline: as §3
[17] = Evaluated for ionization constant (pKa1) by titrations performed using method of Yasuda and Shedlovsky; conditions: read-out: pKa1; outline: as §2
[18] = Evaluated for ionization constant (pKa3) by titrations performed in the presence of EtOH and at a dielectric constant of 52; conditions: EtOH cosolvent; read-out: pKa3; outline: as §1
[19] = Evaluated for ionization constant (pKa4) by titrations performed in the presence of EtOH and at a dielectric constant of 63; conditions: EtOH cosolvent; read-out: pKa4; outline: as §1
[20] = Evaluated for ionization constant (pKa3) by titrations performed in the presence of EtOH and at a dielectric constant of 57; conditions: EtOH cosolvent; read-out: pKa3; outline: as §1
[21] = Partition coefficient (logP) (chloroform); outline: as §3
[22] = Evaluated for ionization constant (pKa4) by titrations performed in the presence of EtOH and at a dielectric constant of 57; conditions: EtOH cosolvent; read-out: pKa4; outline: as §1
[23] = Evaluated for ionization constant (pKa3) by titrations performed in the presence of EtOH and at a dielectric constant of 63; conditions: EtOH cosolvent; read-out: pKa3; outline: as §1
[24] = Evaluated for ionization constant (pKa2) by titrations performed in the presence of EtOH and at a dielectric constant of 52; conditions: EtOH cosolvent, dielectric constant 52; read-out: pKa2; outline: as §1
[25] = Evaluated for ionization constant (pKa2) by titrations performed in the presence of EtOH and at a dielectric constant of 57; conditions: EtOH cosolvent, dielectric constant 57; read-out: pKa2; outline: as §1
[26] = Evaluated for ionization constant (pKa4) by titrations performed in the presence of EtOH and at a dielectric constant of 52; conditions: EtOH cosolvent; read-out: pKa4; outline: as §1

pKa [1]: 11.6 | pKa [2]: 11.9 | pKa [3]: 12.9 | pKa [4]: 10.9 | pKa [5]: 11.3 | pKa [6]: 5.58 | pKa [7]: 0.69 | pKa [8]: 5.46 | pKa [9]: 12.6 | logP [10]: 2.11 | pKa [11]: 1.1 | pKa [12]: 0.82 | pKa [13]: 1.4 | pKa [14]: 5.7 | pKa [15]: 5.4 | logP [16]: 2.86 | pKa [17]: 12.2
Structure (SMILES): COC(=O)CN(CCN(CC(=O)OC)Cc1ccccc1O)Cc1ccccc1O

pKa [18]: 5.09 | pKa [4]: 10.9 | pKa [19]: 1.42 | pKa [20]: 5.25 | logP [21]: 3.35 | pKa [22]: 1.21 | logP [10]: 3.22 | pKa [23]: 5.45 | pKa [24]: 11.8 | pKa [13]: 1.8 | pKa [14]: 5.7 | logP [16]: 3.35 | pKa [17]: 12.2 | pKa [25]: 11.6 | pKa [26]: 1.05
Structure (SMILES): CCOC(=O)CN(CCN(CC(=O)OCC)Cc1ccccc1O)Cc1ccccc1O

From ChEMBL document CHEMBL1133005, “Improving the oral bioavailability of the iron chelator HBED by breaking the symmetry of the intramolecular H-bond network” (J Med Chem, 2000)
